Assay [1] addresses Epidermal growth factor receptor (Homo sapiens) (UniProt P00533). The assay can be described thus: Inhibition of human recombinant EGF receptor autophosphorylation expressed in A431 cells at 1 nM after 5 mins by immunoblotting analysis. Conditions: A-431. Type of assay: cell-based. The essentials: (§1)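 A431 cells were seeded at 1×10^4/well, grown 4 days, then starved 24 h in serum-free medium with 1 mg/mL BSA. Cells were given peptide or PBS for 1 h at 37 °C, then 100 ng/mL human EGF for 5 min. Lysates in NP-40 buffer were diluted to 500 µg/mL protein and run on SDS-PAGE. Blots were probed with anti-EGFR pY1068, then stripped and re-probed for total EGFR. Mean of two independent experiments in duplicate.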

Assay [2] has the same target. Briefly: Inhibition of human recombinant EGF receptor autophosphorylation expressed in A431 cells at 10 uM after 5 mins by immunoblotting analysis. The assay is classed as cell-based. Conditions: A-431. The method in brief: as §1
(Immunoblotting shows a protein as a band on a membrane.)

Assay [3] deals with A-431. The assay can be described thus: Antiproliferative activity against human A431 cells at 10 uM after 3 days by WST-8 assay. The assay is classed as functional. Conditions: A-431, 72 h. The essentials:
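A431 cells in DMEM with 10% FBS were seeded at 5×10^3 cells/well and grown 24 h at 37 °C, 5% CO₂. Peptide at 10 µM, or distilled water as the 100% growth control, was added and cells were re-incubated 24 h for three consecutive days. WST-8 was then added for 90 min and absorbance read at 450 nm (reference 655 nm). Six replicate wells, three independent repeats; mean ± SD.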
On the technique in general: Tetrazolium dyes change colour on reduction, which living cells bring about.

Assay [4] has as its target Epidermal growth factor receptor (Homo sapiens) (UniProt P00533). The assay can be described thus: Human recombinant EGF receptor dimer amount expressed in A431 cells at 10 uM after 10 mins by immunoblotting analysis relative to control. Conditions: A-431.
Assay [5] shares this target. Briefly: Inhibition of human recombinant EGF receptor dimerization expressed in A431 cells at 10 uM after 10 mins by immunoblotting analysis relative to CYNPTTYQMC
Conditions: A-431. The assay is classed as cell-based.

Assay [6] shares this target. Briefly: Inhibition of human recombinant EGF receptor dimerization expressed in A431 cells at 10 uM after 10 mins by immunoblotting analysis relative to control. Type of assay: cell-based. Conditions: A-431. The method in brief:
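Confluent A431 cells were solubilized in 20 mM HEPES pH 7.4 with 1% Triton X-100, 10% glycerol, 1 mM EGTA and 1 mM PMSF, and the extract was spun at 250,000×g. Supernatant at 2 µg/µL protein was pre-treated 60 min with 10 µM peptide, then given 0.21 µM human EGF for 10 min. Cross-linking was with 1 mM BS³ for 10 min, quenched with glycine. Dimer and monomer were resolved by SDS-PAGE and anti-EGFR immunoblot, with ECL quantification. Dimer without peptide was set to 1.0; mean ± SD of at least three experiments in duplicate.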

These results are taken from ChEMBL document CHEMBL2146466, “Evaluation of dimerization-inhibitory activities of cyclic peptides containing a β-hairpin loop sequence of the EGF receptor” (2012).

Activity calls are given as the source filed them. No cut-off for these calls is given here. Where a SMILES comes first, the peptide text is derived from it.

Chain of Epidermal growth factor receptor (Homo sapiens) (P00533 whole entry): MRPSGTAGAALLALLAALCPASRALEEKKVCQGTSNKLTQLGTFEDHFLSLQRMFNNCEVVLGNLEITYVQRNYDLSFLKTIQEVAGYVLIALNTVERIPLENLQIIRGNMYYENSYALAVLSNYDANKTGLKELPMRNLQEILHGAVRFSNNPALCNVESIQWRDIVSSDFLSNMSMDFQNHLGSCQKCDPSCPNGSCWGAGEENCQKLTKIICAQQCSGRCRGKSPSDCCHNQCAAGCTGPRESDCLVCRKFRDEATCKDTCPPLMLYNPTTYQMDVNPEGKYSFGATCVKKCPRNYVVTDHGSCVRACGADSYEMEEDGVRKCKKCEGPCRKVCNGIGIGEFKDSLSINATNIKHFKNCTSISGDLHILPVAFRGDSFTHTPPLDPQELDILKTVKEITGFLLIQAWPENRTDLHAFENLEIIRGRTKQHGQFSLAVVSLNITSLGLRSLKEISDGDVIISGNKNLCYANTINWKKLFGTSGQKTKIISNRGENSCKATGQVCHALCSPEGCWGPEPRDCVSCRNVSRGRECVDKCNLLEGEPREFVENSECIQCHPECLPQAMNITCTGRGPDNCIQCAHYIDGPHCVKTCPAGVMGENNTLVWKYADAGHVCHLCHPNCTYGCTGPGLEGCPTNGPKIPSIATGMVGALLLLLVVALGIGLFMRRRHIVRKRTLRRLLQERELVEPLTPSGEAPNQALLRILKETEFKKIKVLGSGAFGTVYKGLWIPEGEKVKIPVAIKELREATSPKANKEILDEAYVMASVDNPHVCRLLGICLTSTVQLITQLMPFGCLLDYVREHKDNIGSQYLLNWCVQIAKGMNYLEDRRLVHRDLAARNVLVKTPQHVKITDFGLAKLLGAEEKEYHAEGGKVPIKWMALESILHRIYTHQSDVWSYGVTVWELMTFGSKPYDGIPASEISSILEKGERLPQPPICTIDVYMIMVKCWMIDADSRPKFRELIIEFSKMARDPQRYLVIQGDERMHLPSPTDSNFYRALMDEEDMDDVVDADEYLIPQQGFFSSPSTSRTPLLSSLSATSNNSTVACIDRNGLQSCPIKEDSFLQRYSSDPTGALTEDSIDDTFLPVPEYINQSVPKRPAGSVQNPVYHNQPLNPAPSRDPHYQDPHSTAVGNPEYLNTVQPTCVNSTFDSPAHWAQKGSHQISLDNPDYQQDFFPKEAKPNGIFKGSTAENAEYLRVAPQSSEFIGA

`CSCC[C@H]1NC(=O)[C@H](N)CSSC[C@H](C(=O)O)NC(=O)[C@@H](Cc2ccc(O)cc2)NC(=O)[C@@H](CC(N)=O)NC(=O)[C@H]2CCCN2C(=O)[C@@H]([C@H](C)O)NC(=O)[C@@H]([C@H](C)O)NC(=O)[C@@H](Cc2ccc(O)cc2)NC(=O)[C@@H](CCC(N)=O)NC1=O`: the inhibition in assay [1] is 45%; in assay [2] it was 70%. Further, the cell proliferation (% of vehicle) at 10 µM in assay [3] came to 81%. The residual activity in assay [4] came to 68%.
On to `CSCC[C@@H]1NC(=O)[C@H](CCC(N)=O)NC(=O)[C@H](Cc2ccc(O)cc2)NC(=O)[C@H]([C@@H](C)O)NC(=O)[C@H]([C@@H](C)O)NC(=O)[C@@H]2CCCN2C(=O)[C@H](CC(N)=O)NC(=O)[C@H](Cc2ccc(O)cc2)NC(=O)[C@@H](N)CSSC[C@@H](C(=O)O)NC1=O`, for which the inhibition entry in assay [2] is “Active”. The compound further had a cell proliferation (% of vehicle) at 10 µM in assay [3] of 84%. The residual activity in assay [4] stood at 69%.
`CSCC[C@@H]1NC(=O)[C@H](CCC(N)=O)NC(=O)[C@H](Cc2ccc(O)cc2)NC(=O)[C@@H]2CSSC[C@H](NC(=O)[C@H](Cc3ccc(O)cc3)NC(=O)[C@@H](N)CSSC[C@@H](C(=O)O)NC1=O)C(=O)N1CCC[C@H]1C(=O)N[C@@H]([C@@H](C)O)C(=O)N2` (HELM PEPTIDE1{C.Y.C.P.T.C.Y.Q.M.C}$PEPTIDE1,PEPTIDE1,1:R3-10:R3|PEPTIDE1,PEPTIDE1,3:R3-6:R3$$$V2.0): the inhibition in assay [5] was found to be 65%. In addition, the residual activity in assay [4] stood at 83%.
Regarding `CSCC[C@@H]1NC(=O)[C@H](CCC(N)=O)NC(=O)[C@H](Cc2ccc(O)cc2)NC(=O)[C@H]([C@@H](C)O)NC(=O)[C@H]([C@@H](C)O)NC(=O)[C@@H]2CCCN2C(=O)[C@H](CC(N)=O)NC(=O)[C@H](Cc2ccc(O)cc2)NC(=O)[C@@H](NC(=O)[C@H](CCSC)NC(=O)[C@@H](N)CC(C)C)CSSC[C@@H](C(=O)O)NC1=O` (HELM PEPTIDE1{L.M.C.Y.N.P.T.T.Y.Q.M.C}$PEPTIDE1,PEPTIDE1,3:R3-12:R3$$$V2.0), the inhibition entry in assay [6] is “Active”.
For the compound `CSCC[C@H](NC(=O)[C@H](CCC(N)=O)NC(=O)[C@H](Cc1ccc(O)cc1)NC(=O)[C@@H]1CSSC[C@H](NC(=O)[C@H](Cc2ccc(O)cc2)NC(=O)[C@@H](N)CC(C)C)C(=O)N2CCC[C@H]2C(=O)N[C@@H]([C@@H](C)O)C(=O)N1)C(=O)N[C@@H](CC(=O)O)C(=O)O` (HELM PEPTIDE1{L.Y.C.P.T.C.Y.Q.M.D}$PEPTIDE1,PEPTIDE1,3:R3-6:R3$$$V2.0), the inhibition in assay [5] was found to be 32%. For the same compound, the residual activity in assay [4] is 90%.
For `CSCC[C@@H]1NC(=O)[C@H](CCC(N)=O)NC(=O)[C@H](Cc2ccc(O)cc2)NC(=O)[C@H]([C@@H](C)O)NC(=O)[C@H]([C@@H](C)O)NC(=O)[C@@H]2CCCN2C(=O)[C@H](CC(N)=O)NC(=O)[C@H](Cc2ccc(O)cc2)NC(=O)[C@@H](NC(=O)[C@H](CCSC)NC(=O)[C@H](CC(C)C)NC(=O)[C@@H]2CCCN2)CSSC[C@@H](C(=O)O)NC1=O` (HELM PEPTIDE1{P.L.M.C.Y.N.P.T.T.Y.Q.M.C}$PEPTIDE1,PEPTIDE1,4:R3-13:R3$$$V2.0), the inhibition result in assay [6] is “Active”.
Consider H-LVYNKLTFQLEPNPHTK-OH, for which the cell proliferation (% of vehicle) at 10 µM in assay [3] is 95%.

What is called inhibition is the drop in the measured response relative to a control, in per cent. The residual activity is the activity still measured, relative to the control.
